Compound activity deposited in PubChem BioAssay by several laboratories.
WT yeast gro inh – growth inhibition of WT yeast, mitochondrial fusion screen. mitochondrial fusion phenotypic screen, WT strain. inhibition, % at 10 µM. actives 2.1% (n = 190,000); in the data active = inhibition above about 58%; tested in S. cerevisiae
BB579 growth dn – reduces growth of yeast BB579 in restrictive medium; S. cerevisiae BB579 growth, OD615, 48 h; inhibition, % at 10 µM; actives 0.51% (n = 140,000);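 active = inhibition above a set limit, 3 SD over the mean compound inhibition, cut at about 44% in these data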
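Material: Saccharomyces cerevisiae DeaD strain BB579, replicative lifespan model yeast; buffer or medium: CSMM-D restrictive synthetic medium containing dextrose (glucose); compound: 10 µM single dose, DMSO 0.25%; timing: 48 h compound exposure at 30 °C after 4 h preincubation; signal: turbidity as optical density at 615 nm; benchmarks: positive control amphotericin B 10 µg/mL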
DAT uptake mod – modulates human dopamine transporter uptake under cocaine; actives 1.3% (n = 110,000); B-score at 10 µM; AID 449768; Q01959; LLC-PK1 hDAT cells, [14C]-dopamine uptake with cocaine IC80; actives deviate in either direction;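 active = Z score or B-score, a plate-position-corrected score, falls beyond the plate's 99.7% confidence bounds, in either direction; inactive = both scores lie inside the 99.7% bounds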;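 also: scored against the spread of the other compound wells on the same plate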
Target sequence (Q01959 whole entry, looked up): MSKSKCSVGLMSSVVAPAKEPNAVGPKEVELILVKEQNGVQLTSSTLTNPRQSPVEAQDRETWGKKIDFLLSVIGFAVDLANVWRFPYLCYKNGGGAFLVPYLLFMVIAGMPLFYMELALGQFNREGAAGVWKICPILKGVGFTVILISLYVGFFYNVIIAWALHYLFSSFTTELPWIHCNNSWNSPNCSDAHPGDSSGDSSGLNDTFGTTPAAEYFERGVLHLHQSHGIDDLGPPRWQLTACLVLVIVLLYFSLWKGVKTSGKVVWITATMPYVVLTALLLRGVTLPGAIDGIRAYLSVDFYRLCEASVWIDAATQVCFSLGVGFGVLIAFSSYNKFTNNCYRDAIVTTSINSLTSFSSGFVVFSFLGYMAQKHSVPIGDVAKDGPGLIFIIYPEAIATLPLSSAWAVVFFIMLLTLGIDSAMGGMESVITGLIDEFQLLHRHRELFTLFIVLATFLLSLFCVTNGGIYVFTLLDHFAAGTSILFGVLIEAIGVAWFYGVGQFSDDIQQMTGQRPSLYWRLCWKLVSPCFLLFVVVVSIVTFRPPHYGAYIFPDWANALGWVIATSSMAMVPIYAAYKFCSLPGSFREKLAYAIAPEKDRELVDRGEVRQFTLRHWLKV
Measles CPE – protection of cells from measles virus | AID 841 | Measles virus-infected cells, CPE protection, absorbance | protection (pct of control), % at 4 µM | actives 1.5% (n = 140,000); in the data active = protection mostly above about 24%, no sharp cut-off; inactive = mostly below about 26%
Yeast lifespan up – yeast lifespan extension; S. cerevisiae growth with nicotinamide, OD615; deaD strain in restrictive glucose medium; inhibition of the nicotinamide effect, % at 10 µM; actives 0.68% (n = 130,000);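 active = inhibition above a set limit, placed 3 SD over the median of all compounds, cut at about 26% in these data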;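 also: 0% = nicotinamide-treated wells and 100% = cells grown without nicotinamide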
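Test system: DeaD-strain S. cerevisiae / Buffer or medium: restrictive glucose medium / Also added: nicotinamide 1.5 mM / Doses: one concentration, 10 µM, DMSO 0.25% / Schedule: 48 h at 30 °C / Signal: OD615 measurement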
RAM inhibit – yeast RAM network inhibition | S. cerevisiae dse1pr::URA3 reporter, 5-FOA growth OD615, 2 d; analog-sensitive cbk1-as2 kinase mutant strain | inhibition, % at 50 µM | actives 1.8% (n = 190,000);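 active = inhibition above a set limit, 3 SD over mean compound inhibition, cut at about 8.4% in these data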;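 also: 0% = DMSO-only wells with no growth and 100% = 10 µM 1-NA-PP1 full growth; inhibition rescues growth on 5-FOA so higher OD means more RAM inhibition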
Starred values were filed as active, the others as inactive. Hits are enriched below; roughly 6.1% of the tested compounds scored in any of these assays.

For O=C(NN1C(=O)c2ccccc2C1=O)C1C2CCCCC21 (stereo unspecified) the results were WT yeast gro inh 5.9, BB579 growth dn -18.1, Measles CPE 29.1, Yeast lifespan up 40.9* and RAM inhibit 1.9.
Screening Oc1ccc(Cl)cc1-c1cc(-c2cccc(Br)c2)n[nH]1 returned WT yeast gro inh 81.6*, BB579 growth dn -22.7, DAT uptake mod -0.076, Measles CPE 11.7, Yeast lifespan up -10.3 and RAM inhibit 2.8.
Screening O=C1S/C(=C\c2ccc(O)c([N+](=O)[O-])c2)C(=O)N1Cc1cccc([N+](=O)[O-])c1 returned WT yeast gro inh 86.0* and RAM inhibit 4.5.
Cc1cccc(NC(=O)C2CC(=O)NC(Nc3nc4ccccc4s3)=N2)c1 (stereo unspecified) was read as WT yeast gro inh 5.8, BB579 growth dn -18.0, Measles CPE 9.2, Yeast lifespan up 0.8 and RAM inhibit 7.6.
For O=C(Cc1cnc2ncnn2c1)N1CCc2c([nH]c3ccccc23)C1c1ccccc1F (stereo unspecified) the results were WT yeast gro inh -4.3 and RAM inhibit 2.5.
Screening S=C(Nc1ccc2nccnc2c1)N1CCOCC1 returned WT yeast gro inh -5.6 and RAM inhibit 2.4.
`C[C@@H]1C=C(C(=O)N2CCN(Cc3ccccc3)CC2)O[C@H](OCc2ccc(CO)cc2)C1` gave WT yeast gro inh -4.2, DAT uptake mod -0.333 and RAM inhibit 1.1.
O=C(N/N=C\c1ccc(F)cc1)c1cc(OCC(F)(F)F)ccc1OCC(F)(F)F was read as WT yeast gro inh 3.5, BB579 growth dn -34.4, DAT uptake mod -0.366, Measles CPE 37.0*, Yeast lifespan up -22.6 and RAM inhibit 3.7.
For CCCN1C(=O)c2ccccc2NC1c1ccc(OC)c(CSc2ccccn2)c1 (stereo unspecified) the results were WT yeast gro inh 63.6*, BB579 growth dn -5.6, Measles CPE 3.9, Yeast lifespan up 0.9 and RAM inhibit 3.6.
For O=C(O)CC(NC(=O)C(c1ccccc1)c1ccccc1)c1ccc(F)cc1 (stereo unspecified) the results were WT yeast gro inh -6.8 and RAM inhibit 2.3.
O=C(Nc1ccc(C(=O)Oc2ccccc2)c(O)c1)c1ccco1 was read as WT yeast gro inh 28.4, BB579 growth dn -16.3, DAT uptake mod 0.179, Measles CPE 3.8, Yeast lifespan up -11.9 and RAM inhibit 3.2.
Screening O=C(CCCOc1ccc(Cl)cc1Cl)NCC1CCCO1 (stereo unspecified) returned WT yeast gro inh -8.3, BB579 growth dn 3.8, DAT uptake mod 0.927, Measles CPE 7.4 and RAM inhibit -0.7.
CN(C)CCNC(=O)COc1ccc(C23CC4CC(CC(C4)C2)C3)cc1 was read as WT yeast gro inh 95.8* and RAM inhibit -0.9.
`COc1ccc(CNC(=O)C2CC(c3ccc(OC)cc3)=NO2)cc1` (stereo unspecified) gave WT yeast gro inh 2.2, BB579 growth dn -30.1, DAT uptake mod -3.44*, Measles CPE 3.8, Yeast lifespan up -19.6 and RAM inhibit 3.0.
Screening Cn1cc(C(=O)c2ccccc2)cc1-c1nc2ccccc2n1C returned WT yeast gro inh 0.9, BB579 growth dn 2.1, DAT uptake mod 2.6*, Measles CPE 33.3, Yeast lifespan up -10.7 and RAM inhibit 0.3.
Cc1ccccc1N=Cc1cccc(O)c1O was read as WT yeast gro inh 41.9, BB579 growth dn 97.3*, Measles CPE 11.9, Yeast lifespan up -10.8 and RAM inhibit -0.4.
COc1cc(-c2[nH]ncc2CN(C)Cc2cc(C)[nH]n2)cc(OC)c1OC was read as WT yeast gro inh -4.0 and RAM inhibit 0.7.
For NCCCC[C@H]1CN=C(N)N1CCC12CC3CC(CC(C3)C1)C2 the results were DAT uptake mod 0.583.
Screening C=CCN1C(=O)C(CC(=O)Nc2ccc(OCCC)cc2)N(CCCN2CCN(Cc3ccccc3)CC2)C1=S (stereo unspecified) returned WT yeast gro inh 57.5 and RAM inhibit 2.0.
For CC(=O)c1cccc(NC(=O)N2CCCC2C(=O)Nc2ccc3c(c2)OCCO3)c1 (stereo unspecified) the results were WT yeast gro inh -19.2 and RAM inhibit 2.0.
COC(=O)Cn1c2ccccc2c2nc(C)sc21 was read as WT yeast gro inh 1.3, BB579 growth dn 48.8*, DAT uptake mod 0.473, Measles CPE 3.2, Yeast lifespan up -13.1 and RAM inhibit -0.2.
For Cc1ccc(C(=O)Nc2ncc3c(n2)CC(c2ccco2)CC3=O)cc1 (stereo unspecified) the results were WT yeast gro inh 9.1, BB579 growth dn -74.2, DAT uptake mod 1.02, Measles CPE 6.5, Yeast lifespan up -8.3 and RAM inhibit 2.1.
Screening O=S(=O)(c1cccs1)N1CN(Cc2ccccc2)c2nc3ccccc3nc21 returned WT yeast gro inh -1.8, BB579 growth dn -39.6, DAT uptake mod 1.99, Measles CPE 21.1, Yeast lifespan up -6.3 and RAM inhibit 6.2.
`COc1ccc(N2C(=O)C3C(c4ccc(C(=O)O)cc4)NC(Cc4ccccc4)(C(=O)O)C3C2=O)c([N+](=O)[O-])c1` (stereo unspecified) gave WT yeast gro inh 8.4 and RAM inhibit -0.4.
Screening O=C(Nc1cccc(F)c1)c1cc(S(=O)(=O)NCCC2=CCCCC2)ccc1F returned WT yeast gro inh 60.2*, BB579 growth dn -42.2, Measles CPE 25.2, Yeast lifespan up 1.5 and RAM inhibit 10.9*.
Screening CC1(C)Cc2nc3sc4c(=O)n(CC(N)=O)cnc4c3cc2CO1 returned WT yeast gro inh -15.1, BB579 growth dn -35.6, Measles CPE 3.7, Yeast lifespan up -14.3 and RAM inhibit 1.9.
COc1ccc(NC(=O)CSc2nnc(-c3ccccn3)n2N)cc1 was read as WT yeast gro inh 7.8, BB579 growth dn 3.7, DAT uptake mod 2.5*, Measles CPE 26.8, Yeast lifespan up -12.0 and RAM inhibit -0.6.
Screening Cc1cccc(CSC(Nc2ccc(F)cc2)=C(C#N)C#N)c1 returned WT yeast gro inh 80.2*, BB579 growth dn -71.9, Measles CPE 5.2, Yeast lifespan up 1.6 and RAM inhibit 7.3.
For COCCOC(=O)c1c(C)nc(SCC(=O)Nc2ccc(C)cc2)c(C#N)c1-c1ccco1 the results were WT yeast gro inh 7.1, BB579 growth dn 0.7, DAT uptake mod 0.113, Measles CPE 7.0, Yeast lifespan up -17.5 and RAM inhibit 5.8.
Screening CN(C)CC/C=C1\c2cc(F)ccc2CSc2ccccc21 returned WT yeast gro inh 14.6, BB579 growth dn -26.0, Measles CPE 5.7, Yeast lifespan up -2.9 and RAM inhibit -0.9.
